Calls of active or inactive are those of the source. The rule behind the calls is not given here.
Tests used:
CCRF-CEM [1] = test: Antiproliferative activity against human CEM cells after 72 hrs by trypan blue assay; type: functional, cell-based
How it was run: (§1)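 Cells kept in RPMI-1640 with 10% heat-inactivated fetal calf serum, penicillin and streptomycin, 5% CO2, 37 °C, used in exponential growth. 1 × 10⁵ cells per well exposed to compound at 0.001–10 µM at 37 °C (48 h in methods, 72 h in table footnotes). Viability by Trypan blue versus untreated controls. IC50 by nonlinear regression, duplicate, three repeats.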

Daudi = test: Antiproliferative activity against human Daudi cells after 72 hrs by trypan blue assay; type: functional, cell-based; how it was run: as §1
MCF7 = test: Antiproliferative activity against human MCF7 cells after 72 hrs by trypan blue assay; type: functional, cell-based; details: MCF7, 72 h; how it was run: as §1
Bel-7402 [2] = test: Antitumor activity against human Bel7402 cells xenografted BALB/c mouse assessed as inhibition of tumor growth at 5 mg/kg, ip q2d after 25 days relative to control; type: functional; details: Bel-7402, ip, 600 h, route intraperitoneal
How it was run: (§2)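 Male Balb/c nude mice (16-20 g, 6-7 weeks) given sc Bel-7402 cells, 5 × 10⁶ per mouse, on the back. Six injections q2d. Tumor volume measured weekly by calipers = length × width² × 0.52. Body weight recorded before and after treatment.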

Bel-7402 [3] = test: Antitumor activity against human Bel7402 cells xenografted BALB/c mouse assessed as inhibition of tumor growth at 10 mg/kg, ip q2d after 25 days relative to control; type: functional; details: Bel-7402, ip, 600 h, route intraperitoneal; how it was run: as §2
Mus musculus = test: Toxicity in human Bel7402 cells xenografted BALB/c mouse assessed as body weight at 10 mg/kg, ip q2d after 25 days relative to control; type: organism-based, Bel-7402; parameters: dose 10 mg/kg, route intraperitoneal; details: in vivo, 600 h; how it was run: as §2
CCRF-CEM [4] = test: Cell cycle arrest in human CEM cells assessed as accumulation at M phase at <0.01 uM after 12 hrs by flow cytometry; type: functional
Bel-7402 [5] = test: Antitumor activity against human Bel7402 cells xenografted ip dosed BALB/c mouse assessed as inhibition of tumor growth after 25 days relative to control; type: functional; details: Bel-7402, ip, 600 h
How it was run: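 Male Balb/c nude mice (16-20 g, 6-7 weeks) given sc Bel-7402 cells (5 × 10⁶/mouse) on the back. On day 12 they were randomized (5/group) to solvent control or 5 or 10 mg/kg ip, six doses q2d. Tumors were measured weekly by caliper, volume = length × width² × 0.52. Inhibition was taken versus solvent-treated controls on day 25 post-treatment.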

Bel-7402 [6] = test: Antiproliferative activity against human Bel7402 cells after 72 hrs by trypan blue assay; type: functional, cell-based; details: Bel-7402, 72 h; how it was run: as §1
DU-145 = test: Antiproliferative activity against human DU145 cells after 72 hrs by trypan blue assay; type: functional, cell-based; details: DU-145, 72 h; how it was run: as §1
PC-3 = test: Antiproliferative activity against human PC3 cells after 72 hrs by trypan blue assay; type: functional, cell-based; details: PC-3, 72 h; how it was run: as §1
[7] = Antiproliferative activity against human DND1A cells after 72 hrs by trypan blue assay; type: functional, cell-based; how it was run: as §1
LoVo = test: Antiproliferative activity against human LOVO cells after 72 hrs by trypan blue assay; type: functional, cell-based; how it was run: as §1
[8] = Antiproliferative activity against human MIA cells after 72 hrs by trypan blue assay; type: functional, cell-based; how it was run: as §1
CCRF-CEM [9] = test: Cell cycle arrest in human CEM cells assessed as accumulation at G2/M phase at 0.22 uM after 4 to 24 hrs by flow cytometry; type: functional, cell-based
How it was run: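 CEM cells exposed to 0.22 µM compound or left untreated for 4, 12 or 24 h. Fixed in 70% ethanol for at least 12 h at 4 °C, then RNase A 50 µg/mL at 37 °C for 30 min and propidium iodide 50 µg/mL final at 4 °C for 30 min. At least 10⁴ events read by flow cytometry for DNA profile.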

[10] = Inhibition of beta tubulin polymerization at 1 uM
[11] = Inhibition of beta tubulin polymerization
CCRF-CEM [12] = test: Induction of apoptosis in human CEM cells assessed as Bcl2 phosphorylation at 0.014 to 0.27 uM after 12 to 24 hrs by Western blot; type: functional, cell-based
How it was run: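 CEM cells exposed to 0.014–0.27 µM for 12 or 24 h, then lysed in Tris-HCl pH 7.4 buffer with detergents and protease/phosphatase inhibitors. Equal lysate run on 10% SDS-PAGE and transferred to PVDF. Blocked in 5% milk/TBST, probed with anti-Bcl-2 monoclonal and HRP secondary, detected by ECL; phosphorylated Bcl-2 seen as a separate band.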

CCRF-CEM [13] = test: Cell cycle arrest in human CEM cells assessed as morphological changes at 0.014 uM after 24 hrs by Giemsa staining
[14] = Inhibition of beta tubulin polymerization at 20 uM

Row | Structure (SMILES) | IC50 (CCRF-CEM [1]) [µM] | other results
1 | NC(=O)NC(=O)c1cc(NC(=O)CCl)ccc1Cl | 2.44 | 
2 | NC(=O)NC(=O)c1ccc(Cl)c(NC(=O)CBr)c1 | 2.91 | 
3 | CC(Br)C(=O)Nc1ccc(F)c(C(=O)NC(N)=O)c1 (stereo not given) | 0.52 | 
4 | C[C@H](Br)C(=O)Nc1cccc(C(=O)NC(N)=O)c1 | 1.47 | 
5 | COC(=O)c1cc(NC(=O)C(C)Br)cc(C(=O)NC(N)=O)c1 (stereo not given) | 2.7 | 
6 | C[C@@H](Br)C(=O)Nc1cccc(C(=O)NC(N)=O)c1 | 1.47 | 
7 | NC(=O)NC(=O)c1ccc(F)c(NC(=O)CCl)c1 | > 20 | 
8 | NC(=O)NC(=O)c1cc(NC(=O)CBr)ccc1F | < 0.01 | IC50 (Daudi): 0.015 µM; IC50 (MCF7): 0.08 µM; inhibition in vivo at 5 mg/kg (Bel-7402 [2]): 37%; inhibition in vivo at 10 mg/kg (Bel-7402 [3]): 52%; Activity (Mus musculus): 18.6 g; Activity (CCRF-CEM [4]): 31.3%
9 | Cc1c(NC(=O)C(C)Br)cccc1C(=O)NC(N)=O (stereo not given) | 0.48 | 
10 | Cc1ccc(C(=O)NC(N)=O)cc1NC(=O)C(C)Cl (stereo not given) | > 20 | 
11 | CC(Br)C(=O)Nc1cc(C(=O)NC(N)=O)ccc1F (stereo not given) | 3.13 | 
12 | NC(=O)NC(=O)c1cccc(NC(=O)CI)c1 | < 0.01 | inhibition in vivo at 10 mg/kg (Bel-7402 [3]): 57%; LD50 (Bel-7402 [5]): 31 mg/kg
13 | CC(Cl)C(=O)Nc1cc(C(=O)NC(N)=O)ccc1Cl (stereo not given) | > 20 | 
14 | NC(=O)NC(=O)c1ccc(O)c(NC(=O)CCl)c1 | > 20 | 
15 | Cc1ccc(NC(=O)CBr)cc1C(=O)NC(N)=O | 4.76 | 
16 | CC(Br)C(=O)Nc1cc(C(=O)NC(N)=O)ccc1Cl (stereo not given) | 9.8 | 
17 | Cc1ccc(C(=O)NC(N)=O)cc1NC(=O)C(C)Br (stereo not given) | 3.36 | 
18 | NC(=O)NC(=O)c1ccc(O)c(NC(=O)CBr)c1 | > 20 | 
19 | NC(=O)NC(=O)c1cc(NC(=O)CI)ccc1F | < 0.01 | IC50 (Daudi): < 0.01 µM; IC50 (MCF7): < 0.01 µM; IC50 (Bel-7402 [6]): 0.16 µM; IC50 (DU-145): 0.22 µM; IC50 (PC-3): 0.19 µM; IC50 [7]: 0.02 µM; IC50 (LoVo): 0.19 µM; IC50 [8]: 0.054 µM; inhibition in vivo at 5 mg/kg (Bel-7402 [2]): 62%; inhibition in vivo at 10 mg/kg (Bel-7402 [3]): 86%; Activity (Mus musculus): 21.6 g; LD50 (Bel-7402 [5]): 38.8 mg/kg; Activity (CCRF-CEM [9]): Active; Activity [10]: Active; IC50 [11]: 0.71 µM; Activity (CCRF-CEM [4]): 37.6%; Activity (CCRF-CEM [12]): Active; Activity (CCRF-CEM [13]): Active
20 | NC(=O)NC(=O)c1ccc(Cl)c(NC(=O)CCl)c1 | 15.9 | 
21 | Cc1c(NC(=O)CBr)cccc1C(=O)NC(N)=O | 1.71 | 
22 | NC(=O)NC(=O)c1ccc(F)c(NC(=O)CBr)c1 | 2.29 | 
23 | NC(=O)NC(=O)c1ccc(NC(=O)CBr)o1 | 4.05 | 
24 | Cc1ccc(NC(=O)CI)cc1C(=O)NC(N)=O | 20 | 
25 | CC(Br)C(=O)Nc1cc(C(=O)NC(N)=O)cs1 (stereo not given) | 3.94 | 

Row | Structure (SMILES) | IC50 (CCRF-CEM [1]) [µM] | other results
26 | NC(=O)NC(=O)c1ccc(NC(=O)CCl)o1 | 16.6 | 
27 | CC(Br)C(=O)Nc1ccc(Br)c(C(=O)NC(N)=O)c1 (stereo not given) | 7.63 | 
28 | NC(=O)NC(=O)c1cc(NC(=O)CBr)ccc1Br | 1.16 | 
29 | COc1ccc(C(=O)NC(N)=O)cc1NC(=O)C(C)Cl (stereo not given) | > 20 | 
30 | COc1ccc(C(=O)NC(N)=O)cc1NC(=O)CCl | > 20 | 
31 | COC(=O)c1cc(NC(=O)CI)cc(C(=O)NC(N)=O)c1 | 1.91 | 
32 | NC(=O)NC(=O)c1cc(NC(=O)CCl)ccc1F | 7.68 | 
33 | NC(=O)NC(=O)c1cc(NC(=O)CBr)cc([N+](=O)[O-])c1 | 1.53 | 
34 | COc1ccc(NC(=O)CBr)cc1C(=O)NC(N)=O | 1.57 | 
35 | Cc1c(NC(=O)CCl)cccc1C(=O)NC(N)=O | 2.7 | 
36 | CC(Br)C(=O)Nc1ccc(C(=O)NC(N)=O)o1 (stereo not given) | 9.44 | 
37 | NC(=O)NC(=O)c1cc(NC(=O)CBr)ccc1Cl | 0.54 | 
38 | CC(Br)C(=O)Nc1cc(C(=O)NC(N)=O)cc([N+](=O)[O-])c1 (stereo not given) | 1.58 | 
39 | Cc1ccc(NC(=O)C(C)Br)cc1C(=O)NC(N)=O (stereo not given) | > 20 | 
40 | Cc1c(NC(=O)C(C)Cl)cccc1C(=O)NC(N)=O (stereo not given) | > 20 | 
41 | NC(=O)NC(=O)c1csc(NC(=O)CBr)c1 | 1.13 | 
42 | CC(Br)C(=O)Nc1ccc(Cl)c(C(=O)NC(N)=O)c1 (stereo not given) | 2.55 | 
43 | COc1ccc(C(=O)NC(N)=O)cc1NC(=O)C(C)Br (stereo not given) | > 20 | 
44 | Cc1ccc(C(=O)NC(N)=O)cc1NC(=O)CCl | 3.36 | 
45 | CC[C@]1(O)C[C@H]2CN(CCc3c([nH]c4ccccc34)[C@@](C(=O)OC)(c3cc4c(cc3OC)N(C=O)[C@H]3[C@@](O)(C(=O)OC)[C@H](OC(C)=O)[C@]5(CC)C=CCN6CC[C@]43[C@@H]65)C2)C1 |  | Activity [14]: Active
46 | COC(=O)c1cc(NC(=O)CBr)cc(C(=O)NC(N)=O)c1 | 1.3 | 
47 | COc1ccc(C(=O)NC(N)=O)cc1NC(=O)CBr | 1.88 | 
48 | Cc1ccc(C(=O)NC(N)=O)cc1NC(=O)CBr | 4.28 | 
49 | CC(=O)O[C@H]1C(=O)[C@@]2(C)[C@H]([C@H](OC(=O)c3ccccc3)[C@]3(O)C[C@H](OC(=O)[C@H](O)[C@@H](NC(=O)c4ccccc4)c4ccccc4)C(C)=C1C3(C)C)[C@]1(OC(C)=O)CO[C@@H]1C[C@@H]2O |  | Activity [14]: inactive
